# A selection: hits, their analogues and other compounds. The true share with any hit is near 2.8%.
# SR-BI uptake up – activators of SR-BI mediated HDL lipid uptake; activation, % at 12.5 µM; CHO ldlA[mSR-BI] cells, DiI-HDL uptake fluorescence, 3 h; 100 = double the neutral-control signal; 0.096% of 320,000 active;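 active means mean replicate activation of at least 60% and every replicate at or above 60%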
#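 Material: SR-BI-overexpressing, LDLR-lacking CHO cells | Dosing: Single compound concentration, delivered by pin transfer | Probe or stimulus: Labelled HDL, 10 µg/mL | Signal: Bottom-read cell fluorescence after medium removal, ex 550/em 595 nm | Schedule: 3 h, 37 °C | Evaluation: HDL uptake via cellular fluorescence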
# CAL PDZ FP-1 – blocks peptide binding to the human CAL PDZ domain; purified CAL PDZ, TMR-peptide fluorescence polarization, 1 h; inhibition, % at 24.9 µM; 0.92% of 300,000 active;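 active means mean inhibition of at least 30% with at least half of replicates also reaching 30%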
# dFosB activator – enhances mouse delta FosB homodimer DNA binding; activation, % at 25 µM; purified delta FosB, TAMRA-CDK5 oligo fluorescence polarization; percent of positive-control signal above neutral wells; P13346; 0.99% of 340,000 active;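 active means mean activation above about 17%, with every replicate also reaching it, limit read from the data, passing the limit was not always enough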
# SR-BI DiI inh – inhibitors of mouse SR-BI mediated HDL lipid uptake; 0.96% of 320,000 active; ldlA[mSR-BI] CHO cells, DiI-HDL uptake fluorescence, 3 h; AID 488896; inhibition, % at 12.5 µM; Q61009;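 active means mean replicate inhibition of at least 70% and a set share of replicates each scoring 70 or more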
# CAL PDZ FP-2 – human CAL PDZ-peptide interaction inhibition; purified CAL PDZ, TMR-peptide fluorescence polarization, 1 h; AID 504414; Q9HD26; inhibition, % at 20 µM; 0.02% of 330,000 active;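 active means highest replicate inhibition of at least 40%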
#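 System: purified tagged CAL PDZ domain construct (CerCALP). Schedule: 1 h incubation at room temperature before polarization reading. Medium: 25 mM sodium phosphate pH 7.4, 150 mM NaCl, TCEP, IgG, Thesit. Read-out: percent inhibition from loss of millipolarization. Measured by: FP readout, S and P plane fluorescence. Probe or stimulus: fluorescent TMR peptide probe.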
# Numbers stand for hits; i = inactive; ? = inconclusive; nt = no result shown.
SMILES,SR-BI uptake up,CAL PDZ FP-1,dFosB activator,SR-BI DiI inh,CAL PDZ FP-2
COC(=O)c1c(NC(=O)c2ccccc2)sc2c1CC(C)(C)OC2,i,i,i,73,i
CCn1c2ccccc2c2cc(NC(=O)COC(=O)c3ccc(O)cc3)ccc21,i,i,i,i,i
COc1ccc(N2CCN(c3cc(C)c4ccc(O)cc4n3)CC2)cc1,i,nt,i,i,i
C/C(=C\C(=O)O)C12CC3CC(CC(C3)C1)C2,i,31,i,i,nt
COc1ccccc1/C=N/NC(=O)c1cccc(NC(=O)c2ccccc2C)c1,i,nt,i,75,i
Cc1cccc(/C=N/NC(=O)c2ccc3c(c2)OCCO3)c1O,i,i,i,111.3,i
CC(Sc1nc(-c2ccccc2)cc(C(F)(F)F)n1)C(=O)N1CCOCC1 (stereo not drawn),i,i,i,93,nt
COc1cc(-c2nc(-c3cccc(C)c3)no2)cc(OC)c1OC,i,i,i,84,i
COc1ccc(Nc2nc(-c3cccc(OC)c3O)nc3ccccc23)cc1,i,i,i,83,i
CNC(=S)N/N=C/c1cn(CCOc2ccc(OC)cc2)c2ccccc12,i,i,i,78,i
NC(=S)N=Nc1ccc(NN=C(N)N)cc1,i,i,29,i,i
O=C(CN1C(=O)COc2ccccc21)NCC1CCCO1 (stereo not drawn),nt,i,i,nt,i
Cc1ccc(COc2ccc3c(c2)OCO3)cc1,i,40,i,i,i
CN(C(=O)c1cccc(C(F)(F)F)c1)C1CCCc2ccccc21 (stereo not drawn),i,52,i,i,i
CCOc1cccc(/C=N/NC(=O)c2cc(-c3cccn3C)n[nH]2)c1O,i,i,i,104.4,nt
O=C(N/N=C/c1cc([N+](=O)[O-])ccc1O)c1cccc2cc[nH]c12,i,i,?,143.9,i
OC[C@@H]1CCCN1Cc1cn(-c2ccccc2)nc1-c1ccc2c(c1)OCO2,nt,i,i,nt,i
COC(=O)c1cc(S(=O)(=O)Nc2ccsc2C(=O)OC)oc1C,i,33,i,i,i
COc1ccccc1/C=C/C=N/NC(=O)c1cc(-c2ccc(C)o2)[nH]n1,i,62,i,i,i
CCOc1ccc(N=C2SC(C(=O)Nc3ccccc3C#N)C(N)=C2C(=O)Nc2ccc(Cl)cc2)cc1 (stereo not drawn),i,i,i,i,i
Cc1ccc(N(C(=O)CNC(=O)c2cccs2)C(C(=O)NC2CCCC2)c2ccncc2)cc1 (stereo not drawn),nt,i,i,nt,i
Cc1nn(Cc2nnc(SCC(=O)Nc3ccc(Cl)cc3)n2C)c(C)c1[N+](=O)[O-],i,nt,i,i,i
COc1ccccc1C(C)NC(=O)c1ccccc1SCC(=O)N1CCCC1 (stereo not drawn),i,nt,i,i,i
CCOc1cc(/C=N/n2c(C)nc3sc(C)c(C)c3c2=O)ccc1O,i,72,i,i,i
O=C(COc1ccc(Cl)cc1)Nc1cc(NC(=O)COc2ccc(Cl)cc2)cc(C(=O)O)c1,i,86,i,i,nt
SMILES,SR-BI uptake up,CAL PDZ FP-1,dFosB activator,SR-BI DiI inh,CAL PDZ FP-2
Cc1ccc(-c2nc(C#N)c(N3CCC(C(N)=O)CC3)o2)cc1,nt,i,i,nt,i
COc1cccc(OCC(=O)Nc2ccccc2NC(C)=O)c1,i,i,i,i,i
COc1ccc(C(=O)O/N=C(\N)c2ccccc2)cc1OC,i,43,i,i,nt
CC(C)N(C)S(=O)(=O)c1ccc(NC(=O)CSC(=S)N2CCCC2)cc1,i,i,i,i,i
Cn1c(=O)[nH]c(=O)c2c1nc(Br)n2Cc1cccc(Br)c1,i,i,i,i,i
CCOc1cc(C(C(=O)NCC2CCCO2)N(C(=O)Cn2nnc3ccccc32)c2ccccc2C(C)=O)ccc1O (stereo not drawn),nt,nt,i,nt,i
CC(C)N(C(=O)COC(=O)c1ccc(Cl)c(S(N)(=O)=O)c1)C(C)C,i,i,i,i,i
